Here are results for twelve molecules from ChEMBL document CHEMBL1123681, “Molecular modification of anticholinergics as probes for muscarinic receptors. 2. Amino esters of alpha-methyltropic acid” (J Med Chem, 1987).

Data set [1] is filed under the species Rattus norvegicus. As to the kind of experiment: Antispasmodic activity calculated as ability of compound to block ACh-induced contractions of the ileum and expressed as pA2. Format: functional, organism-based. As to conditions: for Kb: Rattus norvegicus, Ileum, read-out: pA2 (converted). In a few lines: (§1)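 Ileum from overnight-fasted rats killed by cervical dislocation, suspended in aerated Tyrode solution and recorded via force-displacement transducer. Contractions measured across increasing ACh concentrations, then ACh responses with antagonist present. pA2 derived by the Ariens–van Rossum method as the mean from linear regression of two or more experiments at four or more dose levels. ID50 is the molar antagonist concentration inhibiting 50% of a standard contraction.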

The species named for data set [2] is Cavia porcellus. As to the kind of experiment: Ability to inhibit 50% standard contraction response of the guinea pig ileal tissue was measured with increasing concentrations of Acetylcholine (ACh) in the tissue bath. It counts as functional.
The species named for data set [3] is Rattus norvegicus. Description: Antispasmodic activity was calculated as molar concentration of antagonist that inhibited 50% of a standard contraction response from isolated rat ileum preparation. It counts as functional. Conditions: read-out: ID50 (the source's name).
The species named for data set [4] is Rattus norvegicus. As to the kind of experiment: Relative potency with respect to (+/-)-3-Hydroxy-2-methyl-2-phenyl-propionic acid 2-diethylamino-ethyl ester in isolated rat ileum preparation. Format: functional.
The species entered for data set [5] is Rattus norvegicus. Description: (§2) Antispasmodic activity was measured as uM). Format: functional.
The species entered for data set [6] is Rattus norvegicus. The description is as §2. It counts as functional. This is another data set of the same source.
Data set [7] is filed under the species Rattus norvegicus. The data set is described as §2. Format: functional. The source holds these as a separate data set.
Data set [8] is filed under the species Cavia porcellus. As to the kind of experiment: Ability to inhibit 50% standard contraction response of the guinea pig ileal tissue was measured with increasing concentrations of Acetylcholine (ACh) in the tissue bath.
Data set [9] is filed under the species Rattus norvegicus. As to the kind of experiment: Antispasmodic activity was measured as percent reduction in rat ileum contraction against 300 ug/mL barium chloride 0.5 ug/mL (1.5 X 10E-6 uM). Format: functional. In outline: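 Ileum strips from overnight-fasted rats killed by cervical dislocation, held in a tissue bath with force-displacement transducer recording. BaCl2 at 300 µg/mL, a standard dose set by a preliminary dose-response study, induced contraction; tissue washed back to baseline. Test agent equilibrated 10 min, then the same BaCl2 dose was added without washout. Percent inhibition was taken from contraction before versus after agent.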

Data set [10] is filed under the species Rattus norvegicus. Description: Antispasmodic activity was measured as percent reduction in rat ileum contraction against 300 ug/mL barium chloride 3 ug/mL (6.4X 10E-6 uM). It counts as functional. In a few lines: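 Rat ileum strips in a tissue bath were contracted with a standard BaCl2 dose (300 μg/mL), chosen from a preliminary dose-response, then washed back to baseline. Test compound was added and equilibrated for 10 min. Without washout, the same BaCl2 dose was given again. Percent inhibition was taken from the contraction before versus after compound.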

In the next data set the test system is ileum (Cavia porcellus). Description: Antispasmodic activity was calculated as molar concentration of antagonist that inhibited 50% of a standard contraction response from isolated guinea pig ileum preparation. As to conditions: read-out: ID50 (the source's name).
The species named for data set [11] is Cavia porcellus. As to the kind of experiment: Antispasmodic activity was determined from isolated guinea pig ileum preparation.
The species entered for data set [12] is Rattus norvegicus. As to the kind of experiment: Antispasmodic activity was calculated according to Ariens and van Rossum from isolated rat ileum preparations. As to conditions: read-out: pA2 (converted). It counts as functional. In a few lines:
as §1

Take `CCN(CC)CCOC(=O)C(C)(CO)c1ccccc1.Cl` (racemic): the pA2 in the data set filed under Rattus norvegicus [1] is on record as 6.5. For the same molecule, the ID50 in the data set listed under Cavia porcellus [2] was 483 nM. The IC50 in the data set listed under Rattus norvegicus [3] is 314 nM.

As to `CCN(CC)CCOC(=O)C(C)(CF)c1ccccc1.Cl` (stereo unspecified), the Kb in the data set listed under Rattus norvegicus [1] is 302 nM. Further, the Relative potency in the data set listed under Rattus norvegicus [4] is listed as 1.04. The ID50 in the data set listed under Cavia porcellus [2] worked out at 411 nM. Further, the results for the Inhibition in the data set listed under Rattus norvegicus [5], in the data set filed under Rattus norvegicus [6] and in the data set listed under Rattus norvegicus [7] were 35.7%, 15.7% and 24%, respectively. For the same molecule, the IC50 in the data set filed under Rattus norvegicus [3] (Rattus norvegicus, Ileum) was 301 nM.

Take `CCN(CC)CCOC(=O)C(C)(CCl)c1ccccc1.Cl` (stereo unspecified): in the data set listed under Rattus norvegicus [1], the Kb is 550 nM. Further, the Relative potency in the data set listed under Rattus norvegicus [4] amounted to 0.57. Moreover, the IC50 in the data set filed under Rattus norvegicus [3] (Rattus norvegicus, Ileum) is 554 nM. In the data set listed under Cavia porcellus [8], this molecule yielded an ID50 of 1170 nM.

In the case of `CN1[C@@H]2CC[C@H]1C[C@@H](OC(=O)C(CO)c1ccccc1)C2` (stereo partly specified) [ATROPINE], in the data set listed under Rattus norvegicus [9], the Inhibition amounted to 5.9%.

Consider `CCN(CC)CCOC(=O)C(C)(COS(=O)(=O)c1ccc(C)cc1)c1ccccc1.Cl` (racemic), for which, in the data set listed under Rattus norvegicus [1], the pA2 is listed as 7.41. In the data set listed under Rattus norvegicus [4], this molecule yielded a Relative potency of 8.07. Further, in the data set filed under Rattus norvegicus [3], the IC50 was 38.9 nM. In the data set filed under Rattus norvegicus [10], this molecule yielded an Inhibition of 33%.

For `CCN(CC)CCOC(=O)C(C)(COC(C)=O)c1ccccc1.Cl` (stereo unspecified), in the data set listed under Rattus norvegicus [4], the Relative potency is listed as 0.8. For the same molecule, in the data set with ileum (Cavia porcellus), the IC50 was 394 nM.

Consider `CCN(CC)CCOC(=O)C(C)(CO)c1ccccc1.Cl` (single isomer, unassigned; (+)), for which the pA2 in the data set filed under Rattus norvegicus [1] was 5.94. Also, the Relative potency in the data set filed under Rattus norvegicus [4] was 0.27. Besides, the IC50 in the data set listed under Rattus norvegicus [3] is 1140 nM. In addition, the “Log K” value in the data set listed under Cavia porcellus [11] was 6.13.

Turning to `CCN(CC)CCOC(=O)C(C)(COS(=O)(=O)c1ccc(C)cc1)c1ccccc1.Cl` (stereo in doubt; 2a), the pA2 in the data set listed under Rattus norvegicus [1] is 7.51. This molecule came in with a Relative potency in the data set filed under Rattus norvegicus [4] of 10.13. For the same molecule, the IC50 in the data set filed under Rattus norvegicus [3] is 31 nM.

For the molecule `CCN(CC)CCOC(=O)C(C)(CO)c1ccccc1.Cl` (single isomer, unassigned; (-)), the Relative potency in the data set filed under Rattus norvegicus [4] is 19.26. Further, in the data set listed under Rattus norvegicus [12], the Kb is 16.2 nM. Also, in the data set filed under Rattus norvegicus [3], the IC50 is 16.3 nM. The “Log K” value in the data set listed under Cavia porcellus [11] amounted to 7.996.

For the molecule `CCN(CC)CCOC(=O)C(C)(CI)c1ccccc1.Cl` (stereo unspecified), the Kb in the data set listed under Rattus norvegicus [1] was 38.9 nM. In the data set filed under Rattus norvegicus [4], this molecule had a Relative potency of 8.11. In addition, in the data set listed under Rattus norvegicus [3] (Rattus norvegicus, Ileum), the IC50 was 38.7 nM.

Regarding `CCN(CC)CCOC(=O)C(C)(COS(=O)(=O)c1ccc(C)cc1)c1ccccc1.Cl` (stereo in doubt; 2b), in the data set filed under Rattus norvegicus [1], the pA2 is listed as 6.77. In the data set listed under Rattus norvegicus [4], this molecule yielded a Relative potency of 1.83. Moreover, the IC50 in the data set listed under Rattus norvegicus [3] was 172 nM.

For the molecule `CCN(CC)CCOC(=O)C(C)(CBr)c1ccccc1.Cl` (stereo unspecified), the Kb in the data set listed under Rattus norvegicus [1] was 126 nM. Moreover, the Relative potency in the data set filed under Rattus norvegicus [4] is recorded as 2.47. Besides, the IC50 in the data set filed under Rattus norvegicus [3] (Rattus norvegicus, Ileum) was 127 nM.

What is called pA2 is the negative logarithm of the molar antagonist concentration that doubles the agonist concentration needed for the same response. Usually Inhibition stands for the percentage by which the read-out fell short of the control.
